Laboratory results from ChEMBL document CHEMBL4699644, “Discovery of a potent dual inhibitor of wild-type and mutant respiratory syncytial virus fusion proteins through the modulation of atropisomer interconversion properties” (Bioorg Med Chem, 2020).

Key:
CYP3A = assay: Inhibition of human liver microsomes CYP3A at 10 uM using testosterone as substrate in presence of NADPH preincubated for 30 mins followed by substrate addition and measured after 10 mins by LC/MS analysis; assay type: ADME, Microsome; conditions: probe testosterone, time 40 min
Method in brief: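 Compound preincubated 0 or 30 min at 37 °C with human liver microsomes (0.5 mg protein/mL) in sodium–potassium phosphate buffer pH 7.4 with NADPH-regenerating system. Then diluted 10-fold into secondary buffer with testosterone 250 μM plus NADPH-regenerating system and incubated 10 min. Stopped with acetonitrile containing internal standard, centrifuged, LC-MS/MS. Value is the difference in % inhibition between 0- and 30-min preincubation.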

[1] = Protein binding in mouse plasma at 1 ug/ml incubated for 4 hrs by LC-MS analysis; assay type: ADME, cell-free; conditions: at 1 µg/mL, read-out: PPB (converted)
Method in brief: (§1)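 Equilibrium dialysis with 12–14 kDa cutoff membrane. Compound dissolved in DMSO and spiked into blank plasma at 1 μg/mL final. Plasma dialysed against phosphate buffer pH 7.4 at 37 °C, 5% CO2, 4 h. Compound in plasma and buffer measured by LC-MS/MS and % bound calculated.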

[2] = Protein binding in human plasma at 1 ug/ml incubated for 4 hrs by LC-MS analysis; assay type: ADME, cell-free; conditions: at 1 µg/mL, read-out: PPB (converted); method in brief: as §1
[3] = Permeability of compound incubated for 4 hrs by PAMPA assay; assay type: ADME; conditions: read-out: permeability
Method in brief: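 Artificial membrane permeation run 4 h at room temperature and quantified by UV plate reader. Apparent permeability calculated at pH 6.2.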

Row | inhibition at 10 min, 10 µM (CYP3A) | fraction unbound at 4 h, 1 ug/ml [1] | fraction unbound at 4 h, 1 ug/ml [2] | Papp at 4 h [3] | Compound
1 | -1.4% | 0.145 | 0.093 | – | CN1CCNC(=O)COc2ccc(Cl)cc2C(=O)N2CCCC[C@H]2c2cc3nc([C@H]4C[C@H](O)C4)cc1n3n2
2 | – | – | – | 3.3 ×10⁻⁶ cm/s | CN1CCNC(=O)COc2ccc(F)cc2C(=O)N2CCCC[C@H]2c2cc3nc(N4CC(N)C4)cc1n3n2
3 | 0.4% | – | – | 27 ×10⁻⁶ cm/s | CN1CCNC(=O)COc2ccc(F)cc2C(=O)N2CCCC[C@H]2c2cc3nc([C@H]4C[C@H](O)C4)cc1n3n2
4 | – | – | – | 8 ×10⁻⁶ cm/s | CN1CCNC(=O)COc2ccc(F)cc2C(=O)N2CCCC[C@H]2c2cc3nc(N4CC(O)C4)cc1n3n2
5 | -2.9% | – | – | – | CN1CCNC(=O)COc2ccc(Cl)cc2C(=O)N2CCCCC2c2cc3nc(N4CCC4)cc1n3n2 (stereo unspecified)
6 | -4.7% | 0.02 | 0.13 | 80 ×10⁻⁶ cm/s | CN1CCNC(=O)COc2ccc(F)cc2C(=O)N2CCCC[C@H]2c2cc3nc(N4CCC4)cc1n3n2
7 | – | – | – | 28 ×10⁻⁶ cm/s | CN1CCNC(=O)COc2ccc(F)cc2C(=O)N2CCCC[C@H]2c2cc3nc([C@H]4C[C@@H](O)C4)cc1n3n2
8 | 60.1% | 0.031 | 0.064 | – | Cc1ccc2c(c1)C(=O)N1CCCCC1c1cc3nc(N4CCC4)cc(n3n1)N(C)CCNC(=O)CO2 (stereo unspecified)
9 | – | – | – | 5.9 ×10⁻⁶ cm/s | CNC1CN(c2cc3n4nc(cc4n2)[C@@H]2CCCCN2C(=O)c2cc(F)ccc2OCC(=O)NCCN3C)C1
10 | 57% | 0.222 | 0.112 | – | Cc1ccc2c(c1)C(=O)N1CCCC[C@H]1c1cc3nc([C@H]4C[C@H](O)C4)cc(n3n1)N(C)CCNC(=O)CO2
11 | – | – | – | 0.3 ×10⁻⁶ cm/s | CN1CCNC(=O)COc2ccc(F)cc2C(=O)N2CCCC[C@H]2c2cc3nc(N4CC[C@H](N)C4)cc1n3n2
